Experimental data taken from ChEMBL document CHEMBL1921756, “Tyrphostin-like compounds with ubiquitin modulatory activity as possible therapeutic agents for multiple myeloma” (Bioorg Med Chem, 2011).

Legend:
[1] = Antitumor activity against human OCI-My4 cells after 24 to 72 hrs by MTT assay; format: functional, cell-based
Outline: (§1)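 Myeloma lines grown in RPMI 1640 with 10% heat-inactivated FBS and 2 mM glutamine. 20,000 cells/well were exposed to a dilution range of compound in RPMI1640/10% FBS (final DMSO ≤0.1%), with vehicle-only controls, at 37 °C for 24–72 h (typically 72 h). MTT was added for 2 h at 37 °C, then lysis buffer (20% SDS, 50% DMF, pH 4.7) for 6 h.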

[2] = system: U-266; assay: Antitumor activity against human U266 cells after 24 to 72 hrs by MTT assay; format: functional, cell-based; outline: as §1
[3] = Antitumor activity against human MM1 cells after 24 to 72 hrs by MTT assay; format: functional, cell-based; outline: as §1
[4] = Antitumor activity against human U373MG cells after 24 to 72 hrs by MTT assay; format: functional, cell-based, U-373MG ATCC; conditions: U373 MG
Outline: (§2)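 Tumor cells were plated at 20,000/well and given serially diluted compound in RPMI1640 with 10% FBS (final DMSO ≤0.1%) or vehicle alone, then incubated 24–72 h at 37 °C.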

[5] = Antitumor activity against human U87MG cells after 24 to 72 hrs by MTT assay; format: functional, cell-based, U-87MG ATCC; conditions: U-87 MG; outline: as §2
[6] = system: U-87 MG; assay: Ratio of AG490 IC50 to compound IC50 for human U87MG cells; format: functional, U-87MG ATCC
[7] = system: U373 MG; assay: Ratio of AG490 IC50 to compound IC50 for human U373MG cells; format: functional, U-373MG ATCC

Compound | IC50 [1] [nM] | IC50 [2] [nM] | IC50 [3] [nM] | further results
N#C/C(=C\c1ccc(Cl)c([N+](=O)[O-])c1)C(=O)NC(c1ccccc1)C1CC1 (stereo not given) | 2900 | 2800 | 2500 | 
CCC[C@H](NC(=O)/C(C#N)=C/c1ccc(O)cc1)c1ccccc1 |  |  | > 10000 | 
N#C/C(=C\c1cccc(Br)n1)C(=O)N[C@@H]1CCCc2ccccc21 |  | 1900 | 1500 | 
C[C@H](NC(=O)/C(C#N)=C/c1cccc(Br)n1)c1cc(C(F)(F)F)cc(C(F)(F)F)c1 |  | 1500 | 1300 | 
N#C/C(=C\c1cccc(Br)n1)C(=O)N[C@@H]1CCc2ccccc21 |  | 2500 | 2000 | 
Cc1ccc(CNC(=O)/C(C#N)=C/c2ccc(-c3cccc([N+](=O)[O-])c3)o2)cc1 |  |  | > 10000 | 
N#C/C(=C\c1cccc(Br)n1)C(=O)NC(c1ccccc1)c1ccccc1 | 6200 | 5800 | 5000 | 
N#C/C(=C\c1cccc(Br)n1)C(=O)NCc1cccc(N)c1 |  |  | > 10000 | 
C[C@H](NC(=O)/C(C#N)=C/c1cccc(Br)n1)c1ccc(Cl)cc1 | 2300 | 2000 | 1600 | 
CC(=O)OC[C@H](NC(=O)/C(C#N)=C/c1cccc(Br)n1)c1ccccc1 | 2900 | 2800 | 2600 | 
CCC(NC(=O)/C(C#N)=C/c1ccc(-c2cccc([N+](=O)[O-])c2)o1)c1ccccc1 (stereo not given) |  |  | > 10000 | 
C[C@H](NC(=O)/C(C#N)=C/c1cccc(Br)n1)c1cccc(C(F)(F)F)c1 | 1800 | 1600 | 1300 | 
N#C/C(=C\c1cccc(Br)n1)C(=O)N[C@H](c1ccccc1)C1CC1 |  |  | 1400 | 
N#C/C(=C\c1cccc(Br)n1)C(=O)N[C@@H](CO)c1ccccc1 | 3900 | 3500 | 2800 | 
CC[C@H](NC(=O)/C(C#N)=C/c1cccc(Br)n1)c1ccccc1 | 1700 | 1400 | 1100 | 
CCC[C@H](NC(=O)/C(C#N)=C/c1c(Cl)cccc1[N+](=O)[O-])c1ccccc1 |  |  | > 10000 | 
N#C/C(=C\c1ccc([N+](=O)[O-])cc1)C(=O)NCc1ccccc1 | 12000 | 9000 | 7500 | 
CCCCCCc1ccc(/C=C(\C#N)C(=O)NC(c2ccccc2)C2CC2)cc1 (stereo not given) |  |  | > 10000 | 
C[C@H](NC(=O)/C(C#N)=C/c1cccc(Br)n1)c1ccccc1 [WP 1066] | 1800 | 1500 | 1200 | IC50 [4]: 3700 nM; IC50 [5]: 5600 nM; Ratio IC50 [6]: 18; Ratio IC50 [7]: 8
N#C/C(=C\c1cccc(Br)n1)C(=O)NC(c1ccccc1)C1CC1 (racemic) | 1600 | 1300 | 1100 | 
CCC[C@H](NC(=O)/C(C#N)=C/c1ccccc1)c1ccccc1 |  | 7200 | 6250 | 
N#C/C(=C\c1ccc(-c2cccc([N+](=O)[O-])c2)o1)C(=O)NC(c1ccccc1)C1CC1 (stereo not given) |  |  | > 10000 | 
N#C/C(=C\c1ccc(O)c(O)c1)C(=O)NCc1ccccc1 | > 12500 | > 12500 | > 10000 | 
CCC[C@H](NC(=O)/C(C#N)=C/c1ccc([N+](=O)[O-])cc1[N+](=O)[O-])c1ccccc1 |  |  | > 10000 | 

Compound | IC50 [1] [nM] | IC50 [2] [nM] | IC50 [3] [nM] | further results
N#C/C(=C\c1cccc(Br)n1)C(=O)N[C@H](c1ccccc1)C(F)(F)F |  | 11100 | 9600 | 
N#C/C(=C\c1ccc(Cl)c([N+](=O)[O-])c1)C(=O)N[C@@H](CO)c1ccccc1 |  |  | > 10000 | 
C[C@H](NC(=O)/C(C#N)=C/c1ccc2c(c1)OCCN2C)c1ccccc1 |  |  | > 10000 | 
CCC[C@H](NC(=O)/C(C#N)=C/c1ccc(Cl)c([N+](=O)[O-])c1)c1ccccc1 | 1900 | 1800 | 1580 | 
CCC[C@H](NC(=O)/C(C#N)=C/c1ccc([N+](=O)[O-])cc1)c1ccccc1 |  | 3600 | 2940 | 
CCC[C@H](NC(=O)/C(C#N)=C/c1ccc(O)c([N+](=O)[O-])c1)c1ccccc1 | 9700 | 9300 | 8200 | 
Cc1ccc(CNC(=O)/C(C#N)=C/c2ccc(-c3cccc([N+](=O)[O-])c3)o2)o1 |  |  | > 10000 | 
C[C@H](NC(=O)/C(C#N)=C/c1cccc(Br)n1)c1ccc(Br)cc1 | 2000 | 1800 | 1500 | 
C[C@H](NC(=O)/C(C#N)=C/c1ccc2c(c1)OC(F)(F)O2)c1ccccc1 |  |  | > 10000 | 
COC(=O)C[C@H](NC(=O)/C(C#N)=C/c1cccc(Br)n1)c1ccccc1 |  | 3300 | 3100 | 
COc1cccc(CNC(=O)/C(C#N)=C/c2ccc(-c3cccc([N+](=O)[O-])c3)o2)c1 |  |  | > 10000 | 
C[C@H](NC(=O)/C(C#N)=C/c1ccc([N+](=O)[O-])c([N+](=O)[O-])c1)c1ccccc1 |  |  | > 10000 | 
COc1ccc([C@H](C)NC(=O)/C(C#N)=C/c2cccc(Br)n2)cc1 | 1800 | 1400 | 1200 | 
N#C/C(=C\c1ccc(N2CCCCC2)cc1)C(=O)NC(c1ccccc1)C1CC1 (stereo not given) |  | > 10000 | > 10000 | 
CCC[C@H](NC(=O)/C(C#N)=C/c1ccc(O)c(Br)c1)c1ccccc1 |  |  | > 10000 | 
CCC[C@H](NC(=O)/C(C#N)=C/c1cccc([N+](=O)[O-])c1)c1ccccc1 | 2200 | 2100 | 1730 | 
COc1cccc([C@H](C)NC(=O)/C(C#N)=C/c2cccc(Br)n2)c1 | 3100 | 2800 | 2400 | 
N#C/C(=C\c1ccc(-c2cccc([N+](=O)[O-])c2)o1)C(=O)NCc1ccccc1Cl |  |  | > 10000 | 
C[C@H](NC(=O)/C(C#N)=C/c1cccc(Br)n1)c1ccc(F)cc1 |  | 1400 | 1200 | 
C[C@H](NC(=O)/C(C#N)=C/c1cccc(Br)n1)c1ccc(N)cc1 |  |  | > 10000 | 
CCC[C@H](NC(=O)/C(C#N)=C/c1cccc(Br)n1)c1ccccc1 | 1500 | 1300 | 1000 | 
C[C@H](NC(=O)/C(C#N)=C/c1cccc(Br)n1)c1ccccc1F | 2400 | 2000 | 1800 | 
N#C/C(=C\c1cccc(Br)n1)C(=O)N[C@@H](Cc1ccccc1)c1ccccc1 | 2900 | 2700 | 2500 | 
